Data set [1] deals with T1, human recombinant GIVA cPLA2 (Homo sapiens, UniProt P47712).
T1 sequence (P47712 1-749): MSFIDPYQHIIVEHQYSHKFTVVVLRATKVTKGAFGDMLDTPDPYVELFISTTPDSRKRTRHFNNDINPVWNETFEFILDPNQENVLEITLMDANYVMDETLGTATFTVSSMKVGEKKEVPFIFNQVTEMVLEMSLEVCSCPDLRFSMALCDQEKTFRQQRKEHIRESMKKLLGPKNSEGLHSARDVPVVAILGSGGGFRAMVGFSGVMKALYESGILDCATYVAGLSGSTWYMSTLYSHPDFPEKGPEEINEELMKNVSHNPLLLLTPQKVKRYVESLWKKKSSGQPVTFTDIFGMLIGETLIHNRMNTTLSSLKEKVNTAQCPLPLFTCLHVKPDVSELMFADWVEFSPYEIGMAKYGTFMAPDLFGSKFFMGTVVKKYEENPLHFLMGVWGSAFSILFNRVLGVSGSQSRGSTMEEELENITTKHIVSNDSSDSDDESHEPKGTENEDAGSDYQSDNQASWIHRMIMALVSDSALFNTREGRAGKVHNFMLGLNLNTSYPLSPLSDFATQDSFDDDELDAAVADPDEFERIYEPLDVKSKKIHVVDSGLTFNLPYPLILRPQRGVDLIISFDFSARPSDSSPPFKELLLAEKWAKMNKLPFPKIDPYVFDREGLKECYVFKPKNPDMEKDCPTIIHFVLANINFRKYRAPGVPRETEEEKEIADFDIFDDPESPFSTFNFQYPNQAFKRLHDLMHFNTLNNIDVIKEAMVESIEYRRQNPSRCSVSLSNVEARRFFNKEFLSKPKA
Format: biochemical.

Another data set is described as follows: plasma stability study. Format: in vitro ADME. As to conditions: 37 °C, 1 mg/mL. Summed up:
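Test compound added to preheated human plasma (37 °C) at a final 1 mg/mL. Aliquots taken at 0, 15, 30 and 60 min, quenched with acetonitrile, vortexed and centrifuged 5 min. Supernatants analysed by LC-HRMS/MS (negative ESI, C18 column, acetonitrile/isopropanol–water gradient with 0.01% formic acid). Each sample run in triplicate. Percent remaining relative to initial concentration plotted against time.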

Consider “5-((6-(4-Butoxyphenyl)-2-fluorohexanoyl)oxy)pentanoic Acid [Compound 27a]”, for which the “inhibition of GIVA cPLA2 (in words)” value in data set [1] is listed as “abolished the inhibitory potency”. In the data set “plasma stability study” (human plasma, 1 h), the “percent parent compound remaining after 1 h” value was around 100%.
For “5-((6-(4-Butoxyphenyl)hexanoyl)oxy)pentanoic Acid [Compound 27b]”, in data set [1], the “inhibition of GIVA cPLA2 (in words)” value is recorded as “no inhibition”.
Turning to `CCCCOc1ccc(CCCCC(=O)C(=O)OCCCCC(=O)O)cc1` [Compound 25a, 5-((6-(4-Butoxyphenyl)-2-oxohexanoyl)oxy)pentanoic Acid], the “times less potent than 25b against GIVA cPLA2” value in data set [1] was found to be 3 times. The “parent compound in human plasma after 30 min” value in the data set “plasma stability study” is given as “not detectable”.
As to `CCCCCCOc1ccc(CCCCC(=O)C(=O)OCCCCC(=O)O)cc1` [Compound 25b, 5-((6-(4-(Hexyloxy)phenyl)-2-oxohexanoyl)oxy)pentanoic Acid], in data set [1], the “selectivity for GIVA cPLA2 over GVIA iPLA2” value is “at least 500 fold” and the “times more potent than 6 against GIVA cPLA2” value was determined as 4 times. Further, in the data set “plasma stability study”, the “parent compound in human plasma after 30 min” value was “not detectable”.
In the case of `CCCCOc1ccc(CCCCC(=O)C(=O)O)cc1` [Compound 29, 6-(4-Butoxyphenyl)-2-oxohexanoic Acid], the “inhibition of GIVA cPLA2 (in words)” value in data set [1] is listed as “very weak inhibition”.

For the origin of these results see article PMC6120731 (ACS Omega, 2018).
